Consider 26 compounds from ChEMBL document CHEMBL4118046, “Chemistry of Renieramycins. 17. A New Generation of Renieramycins: Hydroquinone 5-O-Monoester Analogues of Renieramycin M as Potential Cytotoxic Agents against Non-Small-Cell Lung Cancer Cells” (J Nat Prod, 2017).

The term IC50 denotes the concentration needed to halve the response being measured. A high value points to weaker potency.

One experiment has as its system NCI-H460. Put plainly: Cytotoxicity against human NCI-H460 cells after 72 hrs by MTT assay. It counts as functional, cell-based. To be noted: NCI-H460, 72 h. In a few lines:
(§1)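 Metastatic human NSCLC lines H292 and H460, obtained from ATCC, were tested for viability by MTT assay following a previously published protocol. Cisplatin and doxorubicin served as positive controls. IC50 values are reported.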

For another experiment, the system named is NCI-H292. Put plainly: Cytotoxicity against human NCI-H292 cells after 72 hrs by MTT assay. It is filed as functional, cell-based. To be noted: NCI-H292, 72 h. Put shortly:
as §1

Consider `COC1=C(C)C(=O)C2=C(C1=O)[C@@H]1[C@@H]3CC4=C(C(=O)C(OC)=C(C)C4=O)[C@H](CO)N3[C@@H](C#N)[C@@H](C2)N1C`, for which the IC50 with NCI-H460 was found to be 164 nM; in the experiment on NCI-H292 it was 217 nM.

For the compound `C/C=C(/C)C(=O)OC[C@H]1c2c(O)c(OC)c(C)c(OC(=O)/C=C/c3ccc(F)cc3)c2C[C@H]2[C@H]3C4=C(C[C@H]([C@H](C#N)N12)N3C)C(=O)C(C)=C(OC)C4=O`, the 50% inhibitory concentration (IC50) in the experiment with NCI-H460 was 17 nM; in the experiment with NCI-H292, 63 nM.

On to `C/C=C(/C)C(=O)OC[C@H]1c2c(O)c(OC)c(C)c(OC=O)c2C[C@H]2[C@H]3C4=C(C[C@H]([C@H](C#N)N12)N3C)C(=O)C(C)=C(OC)C4=O`, for which the half-maximal inhibitory concentration (IC50) in the experiment with NCI-H460 was determined as 9.7 nM; in the experiment with NCI-H292, 12 nM.

With `C/C=C(/C)C(=O)OC[C@H]1c2c(O)c(OC)c(C)c(OC(=O)/C=C/c3cccnc3)c2C[C@H]2[C@H]3C4=C(C[C@H]([C@H](C#N)N12)N3C)C(=O)C(C)=C(OC)C4=O`, the IC50 is 52 nM with NCI-H460 and 57 nM in the experiment with NCI-H292.

As to `C/C=C(/C)C(=O)OC[C@H]1c2c(O)c(OC)c(C)c(O)c2C[C@H]2[C@H]3c4c(O)c(OC)c(C)c(O)c4C[C@H]([C@H](C#N)N12)N3C`, the concentration for half-maximal inhibition (IC50) stood at 1.1 nM in the experiment on NCI-H460 and 1.7 nM in the experiment on NCI-H292.

Regarding `C/C=C(/C)C(=O)OC[C@H]1c2c(O)c(OC)c(C)c(OC(=O)CCC)c2C[C@H]2[C@H]3C4=C(C[C@H]([C@H](C#N)N12)N3C)C(=O)C(C)=C(OC)C4=O`, the concentration for half-maximal inhibition (IC50) in the experiment with NCI-H460 came to 5.6 nM; in the experiment with NCI-H292, 6.7 nM.

On to `C/C=C(/C)C(=O)OC[C@H]1c2c(O)c(OC)c(C)c(OC(=O)c3ccc(Br)cc3)c2C[C@H]2[C@H]3C4=C(C[C@H]([C@H](C#N)N12)N3C)C(=O)C(C)=C(OC)C4=O`, for which the results for the IC50 with NCI-H460 and in the experiment on NCI-H292 were 14 nM and 21 nM, respectively.

In the case of `C/C=C(/C)C(=O)OC[C@H]1c2c(O)c(OC)c(C)c(OC(=O)c3ccc4ncccc4c3)c2C[C@H]2[C@H]3C4=C(C[C@H]([C@H](C#N)N12)N3C)C(=O)C(C)=C(OC)C4=O`, the figures for the concentration for half-maximal inhibition (IC50) in the experiment on NCI-H460 and with NCI-H292 were 45 nM and 54 nM, respectively.

On to `C/C=C(/C)C(=O)OC[C@H]1c2c(O)c(OC)c(C)c(OC(=O)CNC(=O)OC(C)(C)C)c2C[C@H]2[C@H]3C4=C(C[C@H]([C@H](C#N)N12)N3C)C(=O)C(C)=C(OC)C4=O`, for which the IC50 is 6 nM in the experiment with NCI-H460 and 10 nM in the experiment on NCI-H292.

`C/C=C(/C)C(=O)OC[C@H]1c2c(O)c(OC)c(C)c(OC(=O)/C=C/c3ccccc3)c2C[C@H]2[C@H]3C4=C(C[C@H]([C@H](C#N)N12)N3C)C(=O)C(C)=C(OC)C4=O`: the IC50 in the experiment with NCI-H460 turned out to be 11 nM; with NCI-H292 it was 12 nM.

In the case of `C/C=C(/C)C(=O)OC[C@H]1c2c(O)c(OC)c(C)c(OC(=O)c3cccnc3)c2C[C@H]2[C@H]3C4=C(C[C@H]([C@H](C#N)N12)N3C)C(=O)C(C)=C(OC)C4=O`, the figures for the IC50 in the experiment with NCI-H460 and in the experiment on NCI-H292 were 20 nM and 59 nM, respectively.

Consider `C/C=C(/C)C(=O)OC[C@H]1c2c(c(O)c(C)c3c2OCO3)C[C@H]2[C@H]3C4=C(C[C@H]([C@H](C#N)N12)N3C)C(=O)C(C)=C(OC)C4=O`, for which the IC50 in the experiment with NCI-H460 came out at 36 nM; in the experiment with NCI-H292, 61 nM.

Turning to `C/C=C(/C)C(=O)OC[C@H]1c2c(c(OC(C)=O)c(C)c(OC)c2OC(C)=O)C[C@H]2[C@H]3C4=C(C[C@H]([C@H](C#N)N12)N3C)C(=O)C(C)=C(OC)C4=O`, the half-maximal inhibitory concentration (IC50) stood at 25 nM with NCI-H460 and 28 nM with NCI-H292.

For the compound `C/C=C(/C)C(=O)OC[C@H]1c2c(O)c(OC)c(C)c(OC(=O)[C@H](C)NC(=O)OC(C)(C)C)c2C[C@H]2[C@H]3C4=C(C[C@H]([C@H](C#N)N12)N3C)C(=O)C(C)=C(OC)C4=O`, the concentration for half-maximal inhibition (IC50) is 16 nM in the experiment with NCI-H460 and 24 nM with NCI-H292.

`C/C=C(/C)C(=O)OC[C@H]1c2c(O)c(OC)c(C)c(OC(=O)CCCC)c2C[C@H]2[C@H]3C4=C(C[C@H]([C@H](C#N)N12)N3C)C(=O)C(C)=C(OC)C4=O`: the IC50 is 26 nM in the experiment on NCI-H460 and 36 nM with NCI-H292.

In the case of `C/C=C(/C)C(=O)OC[C@H]1c2c(O)c(OC)c(C)c(OC(=O)c3cnc4ccccc4c3)c2C[C@H]2[C@H]3C4=C(C[C@H]([C@H](C#N)N12)N3C)C(=O)C(C)=C(OC)C4=O`, the values for the half-inhibitory concentration (IC50) with NCI-H460 and in the experiment with NCI-H292 were 22 nM and 111 nM, respectively.

Turning to `C/C=C(/C)C(=O)OC[C@H]1c2c(O)c(OC)c(C)c(OC(=O)OC)c2C[C@H]2[C@H]3C4=C(C[C@H]([C@H](C#N)N12)N3C)C(=O)C(C)=C(OC)C4=O`, the 50% inhibitory concentration (IC50) in the experiment with NCI-H460 was 14 nM; with NCI-H292 it was 11 nM.

Take `C/C=C(/C)C(=O)OC[C@H]1c2c(O)c(OC)c(C)c(OC(=O)c3ccc(-c4ccccc4)cc3)c2C[C@H]2[C@H]3C4=C(C[C@H]([C@H](C#N)N12)N3C)C(=O)C(C)=C(OC)C4=O`: the IC50 with NCI-H460 was found to be 54 nM; in the experiment on NCI-H292, 71 nM.

For `COc1cc2c(cc1O)CCN[C@]21CS[C@@H]2c3c(OC(C)=O)c(C)c4c(c3[C@H](COC1=O)N1[C@@H]2[C@H]2c3c(cc(C)c(OC)c3O)C[C@H]([C@@H]1C#N)N2C)OCO4`, the concentration for half-maximal inhibition (IC50) with NCI-H460 was 1.2 nM; in the experiment on NCI-H292 it was 1.6 nM.

Turning to `C/C=C(/C)C(=O)OC[C@H]1c2c(O)c(OC)c(C)c(OC(=O)c3ccncc3)c2C[C@H]2[C@H]3C4=C(C[C@H]([C@H](C#N)N12)N3C)C(=O)C(C)=C(OC)C4=O`, the IC50 turned out to be 11 nM in the experiment on NCI-H460 and 20 nM with NCI-H292.

As for `C/C=C(/C)C(=O)OC[C@H]1c2c(O)c(OC)c(C)c(OC(=O)CC)c2C[C@H]2[C@H]3C4=C(C[C@H]([C@H](C#N)N12)N3C)C(=O)C(C)=C(OC)C4=O`, the half-maximal inhibitory concentration (IC50) with NCI-H460 is 5.1 nM; in the experiment on NCI-H292, 2.3 nM.

`C/C=C(/C)C(=O)OC[C@H]1c2c(O)c(OC)c(C)c(OC(C)=O)c2C[C@H]2[C@H]3C4=C(C[C@H]([C@H](C#N)N12)N3C)C(=O)C(C)=C(OC)C4=O`: the results for the half-inhibitory concentration (IC50) with NCI-H460 and in the experiment with NCI-H292 were 3.6 nM and 3 nM, respectively.

For `C/C=C(/C)C(=O)OC[C@H]1c2c(O)c(OC)c(C)c(OC(=O)CCCCC)c2C[C@H]2[C@H]3C4=C(C[C@H]([C@H](C#N)N12)N3C)C(=O)C(C)=C(OC)C4=O`, the concentration for half-maximal inhibition (IC50) in the experiment with NCI-H460 was 15 nM; in the experiment on NCI-H292 it was 16 nM.

Regarding `C/C=C(/C)C(=O)OC[C@H]1c2c(O)c(OC)c(C)c(OC(=O)c3ccccn3)c2C[C@H]2[C@H]3C4=C(C[C@H]([C@H](C#N)N12)N3C)C(=O)C(C)=C(OC)C4=O`, the half-maximal inhibitory concentration (IC50) in the experiment with NCI-H460 turned out to be 26 nM; in the experiment on NCI-H292, 103 nM.

In the case of `COc1cccc2c1C(=O)c1c(O)c3c(c(O)c1C2=O)C[C@@](O)(C(=O)CO)C[C@@H]3O[C@H]1C[C@H](N)[C@H](O)[C@H](C)O1` [DOXORUBICIN], the IC50 worked out at 34 nM with NCI-H460 and 351 nM in the experiment with NCI-H292.

As to `C/C=C(/C)C(=O)OC[C@H]1C2=C(C[C@H]3[C@H]4C5=C(C[C@@H]([C@H](C#N)N13)N4C)C(=O)C(C)=C(OC)C5=O)C(=O)C(C)=C(OC)C2=O` [RENIERAMYCIN M], the results for the half-maximal inhibitory concentration (IC50) in the experiment on NCI-H460 and with NCI-H292 were 6.5 nM and 24 nM, respectively.
